Activity calls are given as the source filed them. The rule behind the calls is not given here.
Columns and labels:
HL-60 = experiment: Cytotoxicity against human HL60 cells by SRB assay; type: functional, cell-based
Procedure, shortened: (§1)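 SRB assay on tumor cells. Three independent experiments, five replicate wells for each concentration. IC50 obtained by linear regression where applicable. Mitomycin served as positive control.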

SMMC-7721 = experiment: Cytotoxicity against human SMMC7721 cells by SRB assay; type: functional, cell-based; procedure, shortened: as §1
Aorta [1] = experiment: Vasodilatory activity in rat thoracic aorta assessed as relaxation of phenylephrine-induced precontraction at 4 to 10 ug/mL; type: functional, tissue-based
Procedure, shortened: (§2)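 Isolated thoracic aortic rings about 3 mm long, taken after pentobarbital anesthesia (60 mg/kg ip). Rings held in Krebs solution at pH 7.4 and 37 °C, gassed with 95% O2/5% CO2, for isometric tension recording. Equilibrated 1 h at 2 g resting tension, then challenged repeatedly with 80 mM KCl. Precontracted with 10^-6 M phenylephrine. Endothelium confirmed by >80% relaxation to 10^-6 M acetylcholine.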

[2] = Solubility of the compound; type: physicochemical
Aorta [3] = experiment: Vasodilatory activity in rat thoracic aorta assessed as relaxation of phenylephrine-induced precontraction at 10 ug/mL; type: functional; parameters: scale not given: the % may be the effect or the level left; procedure, shortened: as §2

| SMILES | Activity (HL-60) | Activity (SMMC-7721) | Activity (Aorta [1]) | solubility [2] | Activity (Aorta [3]) [%] |
| --- | --- | --- | --- | --- | --- |
| CC(C)C(=O)C1(O)CC([C@@H]2CC[C@]3(C)C4=CC[C@H]5C(C)(C)C(=O)CC[C@]5(C)[C@H]4CC[C@@]23C)CO1 (mixture of isomers) | inactive | inactive | inactive |  |  |
| CC1(C)[C@H](O)CC[C@]2(C)[C@H]3CC[C@@]4(C)[C@H]([C@H]5COC(=O)[C@@](O)(C(C)(C)O)C5)CC[C@]4(C)C3=CC[C@@H]12 | inactive | inactive | inactive |  |  |
| CC(C)C(=O)C1(O)CC([C@@H]2CC[C@]3(C)C4=CC[C@H]5C(C)(C)[C@H](O)CC[C@]5(C)[C@H]4CC[C@@]23C)CO1 (mixture of isomers) | inactive | inactive | inactive |  |  |
| C[C@@H](CC(=O)[C@@H]1OC1(C)C)[C@@H]1CC[C@]2(C)C3=CC[C@H]4C(C)(C)C(=O)CC[C@]4(C)[C@H]3CC[C@@]12C |  |  | inactive | Insoluble |  |
| CC(C)=CCC[C@H](C)[C@@H]1CC[C@]2(C)C3=CC[C@H]4C(C)(C)[C@@H](O)CC[C@]4(C)[C@H]3CC[C@@]12C | inactive | inactive | inactive |  |  |
| CC1(C)O[C@H]1C(=O)C[C@H](C(=O)O)[C@@H]1CC[C@]2(C)C3=CC[C@H]4C(C)(C)C(=O)CC[C@]4(C)[C@H]3CC[C@@]12C | inactive | inactive | inactive |  |  |
| CCO[C@]1([C@@H]2OC2(C)C)CC([C@@H]2CC[C@]3(C)C4=CC[C@H]5C(C)(C)[C@H](O)CC[C@]5(C)[C@H]4CC[C@@]23C)CO1 (stereo partly drawn) [DYSOLENTICIN F] |  |  | inactive | Insoluble |  |
| CC1(C)C(=O)CC[C@]2(C)[C@H]3CC[C@@]4(C)[C@H](C5=CC(=O)NC5=O)CC[C@]4(C)C3=CC[C@@H]12 [LAXIRACEMOSIN H] | inactive | inactive |  |  | 18.3 |
| CC(=O)[C@@H]1CC[C@]2(C)C3=CC[C@H]4C(C)(C)C(=O)CC[C@]4(C)[C@H]3CC[C@@]12C [DYSOLENTICIN G] |  |  |  | Insoluble |  |
| CC(C)=C[C@@H]1C=C([C@@H]2CC[C@]3(C)C4=CC[C@H]5C(C)(C)C(=O)CC[C@]5(C)[C@H]4CC[C@@]23C)C(=O)O1 | inactive | inactive |  |  |  |
| CC(C)=CC(=O)[C@@H](O)[C@H](C)[C@@H]1CC[C@]2(C)C3=CC[C@H]4C(C)(C)[C@@H](O)CC[C@]4(C)[C@H]3CC[C@@]12C | inactive | inactive | inactive |  |  |
| CC1(C)C(=O)CC[C@]2(C)[C@H]3CC[C@@]4(C)[C@H](C5=CC(O)(CO)OC5=O)CC[C@]4(C)C3=CC[C@@H]12 (mixture of isomers) [DYSOLENTICIN C] |  |  |  | Insoluble |  |
| CC1(C)[C@H](O)CC[C@]2(C)[C@H]3CC[C@@]4(C)[C@H](C5=CC(=O)NC5=O)CC[C@]4(C)C3=CC[C@@H]12 [DYSOLENTICIN J] | inactive | inactive |  |  | 87.4 |
| CC1(C)C(=O)CC[C@]2(C)[C@H]3CC[C@@]4(C)[C@H](C5COC(=O)C5)CC[C@]4(C)C3=CC[C@@H]12 (stereo partly drawn) | inactive | inactive |  |  | 43.5 |
| CC1(C)[C@H](O)CC[C@]2(C)[C@H]3CC[C@@]4(C)[C@H](C5COC(=O)C5)CC[C@]4(C)C3=CC[C@@H]12 (stereo partly drawn) | inactive | inactive |  |  | 37.5 |
| C[C@@H]([C@@H]1O[C@@H]1[C@@H]1OC1(C)C)[C@@H]1CC[C@]2(C)C3=CC[C@H]4C(C)(C)C(=O)CC[C@]4(C)[C@H]3CC[C@@]12C | inactive | inactive | inactive |  |  |
| COC(=O)[C@@H](CC(=O)[C@@H]1OC1(C)C)[C@@H]1CC[C@]2(C)C3=CC[C@H]4C(C)(C)C(=O)CC[C@]4(C)[C@H]3CC[C@@]12C | inactive | inactive |  |  |  |

Source: ChEMBL document CHEMBL1833837, “Tirucallane-type triterpenoids from Dysoxylum lenticellatum” (J Nat Prod, 2011)
